Legend:
Rattus norvegicus [1] = experiment: Intravenous dose that inhibits by 50% the allergen OA-induced eosinophil influx in to the airway lumen of actively sensitized rats after -1h, +24h treatment schedule; assay type: functional
Outline: (§1)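 Actively sensitized Brown-Norway rats challenged with ovalbumin (OA). Compound given intratracheally, orally or i.v. either 1 h or 6 h before challenge, with a second dose 24 h after challenge. Eosinophils counted in bronchoalveolar lavage fluid; ED50 is the dose inhibiting OA-induced eosinophil influx by 50%; n = 5–20 rats.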

[2] = Inhibitory activity against IL-2 receptor in human T-cell jurkat cell line stimulated by phytohemagglutininin and phorbol myristate acetate; assay type: cell-based
Outline: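 Jurkat human T-cell line carrying an IL-2 reporter gene, stimulated with phytohemagglutinin plus phorbol myristate acetate. Values are mean IC50 ± SEM (n = 3–6) or the mean of two experiments.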

[3] = Inhibitory activity against PPD-induced proliferation of human peripheral blood mononuclear cell (HPBMNC); assay type: functional
Outline: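 Human peripheral blood mononuclear cells isolated from blood, stimulated with PPD (M. tuberculosis purified protein derivative). Proliferation read after 5 days in medium with 20% fetal calf serum. Mean IC50 ± SEM (n = 3–6) or the mean of two experiments.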

Rattus norvegicus [4] = species on record: Rattus norvegicus; experiment: Intratracheal dose that inhibits by 50% the allergen OA-induced eosinophil influx in to the airway lumen of actively sensitized rats after -6h, +24h treatment schedule; assay type: functional; conditions: Trachea, inhaled or nasal; outline: as §1
Rattus norvegicus [5] = experiment: Oral dose that inhibits by 50% the allergen OA-induced eosinophil influx in to the airway lumen of actively sensitized rats after -1h, +24h treatment schedule; assay type: functional; outline: as §1
[6] = Inhibitory activity against IFN-gamma production (Anti-CD3 monoclonal antibody stimulated and cultured CD4 positive cells purified from human peripheral blood mononuclear cell); assay type: functional, cell-based
Rattus norvegicus [7] = experiment: Intravenous dose that inhibits by 50% the allergen OA-induced eosinophil influx in to the airway lumen of actively sensitized rats after -6h, +24h treatment schedule; assay type: functional; outline: as §1
PBMC = experiment: Inhibitory activity against murine mixed lymphocyte reaction; conditions: Mus musculus
[8] = Inhibitory activity against calcineurin phosphatase; design: species or system Homo sapiens
[9] = Inhibitory activity against IL-5 production (Anti-CD3 monoclonal antibody stimulated and cultured CD4 positive cells purified from human peripheral blood mononuclear cell); assay type: functional, cell-based
Rattus norvegicus [10] = species on record: Rattus norvegicus; experiment: Intratracheal dose that inhibits by 50% the allergen OA-induced eosinophil influx in to the airway lumen of actively sensitized rats after -1h, +24h treatment schedule; assay type: functional; conditions: Trachea, inhaled or nasal; outline: as §1
Rattus norvegicus [11] = experiment: Oral dose that inhibits by 50% the allergen OA-induced eosinophil influx in to the airway lumen of actively sensitized rats after -6h, +24h treatment schedule; assay type: functional; outline: as §1

SMILES	ED50 (Rattus norvegicus [1]) [mg/kg]	IC50 [2] [pM]	IC50 [3] [pM]	ED50 (Rattus norvegicus [4]) [mg/kg]	ED50 (Rattus norvegicus [5]) [mg/kg]	IC50 [6] [pM]	ED50 (Rattus norvegicus [7]) [mg/kg]	IC50 (PBMC) [pM]	Ki [8] [pM]	IC50 [9] [pM]	ED50 (Rattus norvegicus [10]) [mg/kg]	ED50 (Rattus norvegicus [11]) [mg/kg]
C=CC[C@@H]1/C=C(\C)C[C@H](C)C[C@H](OC)[C@H]2O[C@@](O)(C(=O)C(=O)N3CCCC[C@H]3C(=O)O[C@H](/C(C)=C/[C@@H]3CC[C@@H](O)[C@H](OC)C3)[C@H](C)[C@@H](O)CC1=O)[C@H](C)C[C@@H]2OC [TACROLIMUS ANHYDROUS]	0.3	190	180	0.3	10	60	0.3	290	35000	60	0.3	3
CCCC1O[C@@H]2C[C@H]3[C@@H]4CCC5=CC(=O)C=C[C@]5(C)[C@H]4[C@@H](O)C[C@]3(C)[C@]2(C(=O)CO)O1 (stereo not given in full) [BUDESONIDE]						320				120	0.5	
